Data as given in ChEMBL document CHEMBL5674880 (PLoS One, 2018).

Assays:
Assay type in all cases: functional, cell-based
[1] = tested on: OE19; experiment: Antiproliferative activity against human OE19 cells after 10 days; details: OE19, 240 h
In short: (§1)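 Broad cancer cell line panel (Eurofins Oncopanel, about 240 lines; mycoplasma negative, STR verified) grown in 2D culture and exposed to compound in a 10-day proliferation assay. The top concentration was 10 μM for the SMYD2 inhibitor series and 25 μM for the SMYD3 inhibitor. The proliferative IC50 is taken from concentration-response data, each value the mean of three biological replicates.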

[2] = tested on: SU.86.86; experiment: Antiproliferative activity against human SU-86-86 cells after 10 days; details: SU.86.86, 240 h
[3] = Antiproliferative activity against human CML-T1 cells after 10 days; details: CML-T1, 240 h
In short: (§2)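 Tested as part of a 240-line cancer cell panel (Eurofins Oncopanel); all lines were mycoplasma-negative and STR-verified. Cells were exposed to a compound concentration series in 2D culture for 10 days. The highest concentration was 10 μM or 25 μM, depending on the inhibitor. Antiproliferative IC50 was derived from the mean of three biological replicates.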

[4] = tested on: RPMI-8226; experiment: Antiproliferative activity against human RPMI-8226 cells after 10 days; details: RPMI-8226, 240 h
[5] = tested on: CAPAN-1; experiment: Antiproliferative activity against human CAPAN-1 cells after 10 days; details: CAPAN-1, 240 h; in short: as §2
[6] = tested on: SK-MEL-1; experiment: Antiproliferative activity against human SK-MEL-1 cells after 10 days; details: SK-MEL-1, 240 h
[7] = tested on: CCF-STTG1; experiment: Antiproliferative activity against human CCF-STTG1 cells after 10 days; details: CCF-STTG1, 240 h
In short: (§3)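 Cell lines run in the Eurofins Oncopanel broad cancer panel, all mycoplasma-negative and STR-verified. Cells were exposed to a compound concentration series in a 10-day proliferation assay, and an anti-proliferative IC50 was derived. Values are the mean of three biological replicates.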

[8] = tested on: KLE; experiment: Antiproliferative activity against human KLE cells after 10 days; details: 240 h; in short: as §1
[9] = tested on: CAKI-1; experiment: Antiproliferative activity against human CAKI-1 cells after 10 days; details: CAKI-1, 240 h; in short: as §2
[10] = tested on: SAOS-2; experiment: Antiproliferative activity against human SAOS-2 cells after 10 days; details: SAOS-2, 240 h
[11] = tested on: PC-3; experiment: Antiproliferative activity against human PC-3 cells after 10 days; details: PC-3, 240 h; in short: as §1
[12] = tested on: MOLT-3; experiment: Antiproliferative activity against human MOLT-3 cells after 10 days; details: MOLT-3, 240 h; in short: as §1
[13] = tested on: CHL-1; experiment: Antiproliferative activity against human CHL-1 cells after 10 days; details: CHL-1, 240 h; in short: as §2
[14] = tested on: SW1353; experiment: Antiproliferative activity against human SW1353 cells after 10 days; details: SW1353, 240 h
[15] = tested on: 5637; experiment: Antiproliferative activity against human 5637 cells after 10 days; details: Homo sapiens, 5637, 240 h; in short: as §2
[16] = tested on: NALM-6; experiment: Antiproliferative activity against human NALM-6 cells after 10 days; details: NALM-6, 240 h; in short: as §1
[17] = tested on: DMS-273; experiment: Antiproliferative activity against human DMS-273 cells after 10 days; details: DMS-273, 240 h
In short: (§4)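 10-day 2D proliferation screen of a broad cancer cell panel (about 240 lines, Eurofins Oncopanel). All lines were mycoplasma negative and STR verified. Compounds were dosed up to a top concentration of 10 μM or 25 μM, depending on the inhibitor. Anti-proliferative IC50 values are the average of three biological replicates.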

[18] = tested on: SCC-4; experiment: Antiproliferative activity against human SCC-4 cells after 10 days; details: SCC-4, 240 h
[19] = tested on: DMS-53; experiment: Antiproliferative activity against human DMS-53 cells after 10 days; details: DMS-53, 240 h; in short: as §4
[20] = tested on: T47D; experiment: Antiproliferative activity against human T47D cells after 10 days; details: 240 h
[21] = tested on: SNB-19; experiment: Antiproliferative activity against human SNB-19 cells after 10 days; details: SNB-19, 240 h
[22] = tested on: A101D; experiment: Antiproliferative activity against human A101D cells after 10 days; details: 240 h; in short: as §2
[23] = tested on: U2OS; experiment: Antiproliferative activity against human U2OS cells after 10 days; details: 240 h
[24] = tested on: WiDr; experiment: Antiproliferative activity against human WiDr cells after 10 days; details: 240 h
[25] = tested on: FaDu; experiment: Antiproliferative activity against human FaDu cells after 10 days; details: 240 h; in short: as §4
[26] = tested on: COLO 205; experiment: Antiproliferative activity against human COLO 205 cells after 10 days; details: COLO 205, 240 h; in short: as §2
[27] = tested on: HT-29; experiment: Antiproliferative activity against human HT-29 cells after 10 days; details: HT-29, 240 h; in short: as §4
[28] = tested on: NCI-H661; experiment: Antiproliferative activity against human NCI-H661 cells after 10 days; details: NCI-H661, 240 h; in short: as §1
[29] = tested on: CGTH-W-1; experiment: Antiproliferative activity against human CGTH-W-1 cells after 10 days; details: CGTH-W-1, 240 h; in short: as §2
[30] = tested on: RD; experiment: Antiproliferative activity against human RD cells after 10 days; details: 240 h; in short: as §1
[31] = tested on: HepG2; experiment: Antiproliferative activity against human HepG2 cells after 10 days; details: HepG2, 240 h; in short: as §4
[32] = tested on: G-402; experiment: Antiproliferative activity against human G-402 cells after 10 days; details: G-402, 240 h; in short: as §4
[33] = tested on: COR-L105; experiment: Antiproliferative activity against human COR-L105 cells after 10 days; details: COR-L105, 240 h; in short: as §4
[34] = tested on: HCT-15; experiment: Antiproliferative activity against human HCT-15 cells after 10 days; details: HCT-15, 240 h; in short: as §3
[35] = tested on: COR-L23; experiment: Antiproliferative activity against human COR-L23 cells after 10 days; details: COR-L23, 240 h; in short: as §4
[36] = Antiproliferative activity against human OCUG-1 cells after 10 days; details: OCUG-1, 240 h; in short: as §1
[37] = Antiproliferative activity against human BM-1604 cells after 10 days; details: BM-1604, 240 h; in short: as §2
[38] = tested on: HeLa; experiment: Antiproliferative activity against human HeLa cells after 10 days; details: 240 h; in short: as §4
[39] = tested on: SW982; experiment: Antiproliferative activity against human SW982 cells after 10 days; details: SW982, 240 h
[40] = tested on: SK-OV-3; experiment: Antiproliferative activity against human SK-OV-3 cells after 10 days; details: SK-OV-3, 240 h
[41] = tested on: HCT-116; experiment: Antiproliferative activity against human HCT-116 cells after 10 days; details: HCT-116, 240 h; in short: as §4
[42] = tested on: Calu-6; experiment: Antiproliferative activity against human Calu-6 cells after 10 days; details: Calu-6, 240 h; in short: as §4
[43] = tested on: SW1783; experiment: Antiproliferative activity against human SW1783 cells after 10 days; details: SW1783, 240 h
[44] = Antiproliferative activity against human RKOAS451 cells after 10 days; details: RKOAS451, 240 h; in short: as §1
[45] = tested on: SW480; experiment: Antiproliferative activity against human SW480 cells after 10 days; details: SW480, 240 h
[46] = Antiproliferative activity against human KHOS-240S cells after 10 days; details: 240 h; in short: as §1
[47] = tested on: EM-2; experiment: Antiproliferative activity against human EM-2 cells after 10 days; details: EM-2, 240 h; in short: as §4
[48] = tested on: SK-N-DZ; experiment: Antiproliferative activity against human SK-N-DZ cells after 10 days; details: 240 h
[49] = tested on: MC-IXC; experiment: Antiproliferative activity against human MC-IXC cells after 10 days; details: 240 h; in short: as §1

Cc1cn(CCN2CCN(c3ccccc3-c3cc(C#N)cc(C(=O)NCCCN4CCCC4)c3)CC2)c2ccccc12
IC50 [1]: 2.52 µM | IC50 [2]: 3.55 µM | IC50 [3]: 1.1 µM | IC50 [4]: 1.56 µM | IC50 [5]: 5.09 µM | IC50 [6]: 1.9 µM | IC50 [7]: 5.82 µM | IC50 [8]: 3.21 µM | IC50 [9]: 2.79 µM | IC50 [10]: 3.03 µM | IC50 [11]: 2.77 µM | IC50 [12]: 1.36 µM | IC50 [13]: 2.57 µM | IC50 [14]: 2.98 µM | IC50 [15]: 6.75 µM | IC50 [16]: 1.14 µM | IC50 [17]: 0.987 µM | IC50 [18]: 3.59 µM | IC50 [19]: 3.17 µM | IC50 [20]: 2.22 µM | IC50 [21]: 2.52 µM | IC50 [22]: 1.23 µM | IC50 [23]: 1.68 µM | IC50 [24]: 0.838 µM | IC50 [25]: 2.36 µM | IC50 [26]: 0.944 µM | IC50 [27]: 1.26 µM | IC50 [28]: 3.39 µM | IC50 [29]: 2.87 µM | IC50 [30]: 0.954 µM | IC50 [31]: 2.35 µM | IC50 [32]: 2.19 µM | IC50 [33]: 1.11 µM | IC50 [34]: 1.7 µM | IC50 [35]: 2.21 µM | IC50 [36]: 2.34 µM | IC50 [37]: 4.82 µM | IC50 [38]: 2.96 µM | IC50 [39]: 5.79 µM | IC50 [40]: 2.95 µM | IC50 [41]: 2.66 µM | IC50 [42]: 3.68 µM | IC50 [43]: 2.96 µM | IC50 [44]: 1.11 µM | IC50 [45]: 2.15 µM | IC50 [46]: 1.31 µM | IC50 [47]: 2.22 µM | IC50 [48]: 3.76 µM | IC50 [49]: 1.92 µM

O=C(NC1CN(Cc2cnn(Cc3ccccc3)c2)C1)c1cn(C2CC2)nn1
IC50 [1]: > 10 µM | IC50 [2]: > 10 µM | IC50 [3]: > 10 µM | IC50 [4]: > 10 µM | IC50 [5]: > 10 µM | IC50 [6]: > 10 µM | IC50 [7]: > 10 µM | IC50 [8]: > 10 µM | IC50 [9]: > 10 µM | IC50 [10]: > 10 µM | IC50 [11]: > 10 µM | IC50 [12]: > 10 µM | IC50 [13]: > 10 µM | IC50 [14]: > 10 µM | IC50 [15]: > 10 µM | IC50 [16]: > 10 µM | IC50 [17]: > 10 µM | IC50 [18]: > 10 µM | IC50 [19]: > 10 µM | IC50 [20]: > 10 µM | IC50 [21]: > 10 µM | IC50 [22]: > 10 µM | IC50 [23]: > 10 µM | IC50 [24]: > 10 µM | IC50 [25]: > 10 µM | IC50 [26]: > 10 µM | IC50 [27]: > 10 µM | IC50 [28]: > 10 µM | IC50 [29]: > 10 µM | IC50 [30]: > 10 µM | IC50 [31]: > 10 µM | IC50 [32]: > 10 µM | IC50 [33]: > 10 µM | IC50 [34]: > 10 µM | IC50 [35]: > 10 µM | IC50 [36]: > 10 µM | IC50 [37]: > 10 µM | IC50 [38]: > 10 µM | IC50 [39]: > 10 µM | IC50 [40]: > 10 µM | IC50 [41]: > 10 µM | IC50 [42]: > 10 µM | IC50 [43]: > 10 µM | IC50 [44]: > 10 µM | IC50 [45]: > 10 µM | IC50 [46]: > 10 µM | IC50 [47]: > 10 µM | IC50 [48]: > 10 µM | IC50 [49]: > 10 µM
